For one assay, the system named is HeLa. The experiment in a line: Cytotoxicity against human HeLa cells assessed as reduction in cell viability after 72 hrs by MTT assay. The assay is classed as functional, cell-based. The method in brief:
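HeLa and MCF7 cells in log phase were seeded for 24 h, then exposed to a range of ligand concentrations for 72 h. MTT (5 mg/ml stock) was added for 4 h, formazan dissolved in DMSO, and absorbance read at 570 nm. Three independent experiments in triplicate, mean ± SD.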
(Tetrazolium assays rely on reduction of a dye to a coloured formazan, in cell work by metabolically active cells.)

Assay [1] has as its system Quadruplex DNA. The experiment in a line: Binding affinity to human Bcl2 G-quadruplex DNA assessed as change in melting temperature in presence of KCl by CD spectroscopic method. Type of assay: nucleic-acid assay. The method in brief: (§1)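 CD melting of 5 µM G4 DNA in 10 mM Tris-HCl pH 7.4, 25 mM KCl, 0.1 mM EDTA. Ligand was present during folding (heating, slow cooling). Spectra 200–400 nm over 20–96 °C in 2 °C steps, buffer blank subtracted. Tm was taken from normalized ellipticity at the positive maximum (262 nm for promoter G4s). ΔTm = ligand-bound minus DNA alone; average of two independent experiments.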

Assay [2] addresses Telomerase reverse transcriptase (Homo sapiens, UniProt O14746). Nature of the assay: Inhibition of telomerase (unknown origin) by TRAP-LIG assay. In short, it runs like this: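 Telomerase activity measured by modified TRAP-LIG assay across ligand concentrations of 0.01 to 2 µM (11 levels). Positive and negative controls included. Inhibition was judged from the intensity and number of telomeric ladder bands.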

Assay [3] has as its target Quadruplex DNA. The experiment in a line: Displacement of thiazole orange from human Bcl2 G-quadruplex DNA after 5 mins in presence of KCl by fluorescence assay. Type of assay: nucleic-acid assay. The method in brief: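 Thiazole orange displacement from a G4 DNA–TO complex (1 µM TO + 0.5 µM G4 DNA) in 10 mM Tris-HCl pH 7.4, 100 mM KCl, 0.1 mM EDTA. Ligand was added in increasing steps, with 5 min incubation each. Fluorescence read at ex 501/em 531 nm; % displacement = 100 − (Ft/F0 × 100). DC50 is the ligand concentration giving 50% displacement, read from plots; average of two independent experiments.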

Assay [4] has as its system Quadruplex DNA. Nature of the assay: Stabilization of VEGF G-quadruplex DNA in human HeLa cells assessed as decrease in VEGF mRNA level at 5 uM after 24 hrs by RT-PCR method relative to control. Type of assay: cell-based. More on the design: scale not given: the % may be the effect or the level left. In short, it runs like this:
(§2)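 HeLa cells exposed to increasing ligand concentrations (5 and 10 µM named) for 24 h, with DMSO-treated cells as control. Total RNA was extracted with TRI reagent and DNase I-treated. c-MYC and VEGF transcripts were quantified by qRT-PCR, normalized to GAPDH, and expressed as relative fold change.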

Assay [5] deals with Quadruplex DNA. Nature of the assay: Induction of conformational changes in human Bcl2 G-quadruplex DNA assessed as inversion from potassium ion stabilized hybrid type mixed parallel/antiparallel G-quadruplex to stable telomere parallel-stranded G-quadruplex after 5 mins in presence of KCl by CD spectroscopic method. The assay is classed as nucleic-acid assay. In short, it runs like this:
(§3)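 CD spectra of 5 µM G4 DNA in 10 mM Tris-HCl pH 7.4, 100 mM KCl, 0.1 mM EDTA, with or without ligand. Mixtures were heated 95 °C for 5 min and slowly cooled to room temperature. Recorded 200–400 nm at 25 °C, 100 nm/min, 2 s response, 1 cm cell; average of three scans.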

Assay [6] has as its system Quadruplex DNA. The experiment in a line: Binding affinity to human VEGF G-quadruplex DNA assessed as change in melting temperature in presence of KCl by CD spectroscopic method. The assay is classed as nucleic-acid assay. The method in brief: as §1
The test system of assay [7] is Quadruplex DNA. Nature of the assay: Stabilization of VEGF G-quadruplex DNA in human HeLa cells assessed as decrease in VEGF mRNA level after 24 hrs by RT-PCR method. Type of assay: cell-based. In short, it runs like this:
as §2

For assay [8], the system named is Quadruplex DNA. Nature of the assay: Binding affinity to human c-Myc G-quadruplex DNA at 0.6 uM after 5 mins in presence of KCl by fluorescence spectroscopic method. The assay is classed as nucleic-acid assay. The method in brief: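 Fluorescence titration at 25 °C with 0.6 µM ligand in 10 mM Tris-HCl pH 7.4, 100 mM KCl, 0.1 mM EDTA. Preformed G4 DNA was added stepwise, with 5 min incubation before each spectrum. Excitation 330 nm; emission 350–550 nm, slit 5 nm.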

For assay [9], the system named is Quadruplex DNA. Nature of the assay: Binding affinity to human VEGF G-quadruplex DNA assessed as stabilization of parallel stranded topology after 5 mins in presence of KCl by CD spectroscopic method. Type of assay: nucleic-acid assay. In short, it runs like this:
as §3

Assay [10] concerns Quadruplex DNA. The experiment in a line: Binding affinity to human telomeric G-quadruplex DNA assessed as change in melting temperature in presence of KCl by CD spectroscopic method. The assay is classed as nucleic-acid assay. In short, it runs like this: as §1

The record followed here is ChEMBL document CHEMBL4196021, “Targeting G-quadruplex DNA structures in the telomere and oncogene promoter regions by benzimidazole‒carbazole ligands” (Eur J Med Chem, 2018).

Calls of active or inactive are those of the source. The calls are words filed in the database; no cut-off is given here.

The IC50 is the concentration needed to halve the response being measured. In general, ΔTm refers to the change in melting temperature against a reference sample.

Sequence of Telomerase reverse transcriptase (O14746 whole entry): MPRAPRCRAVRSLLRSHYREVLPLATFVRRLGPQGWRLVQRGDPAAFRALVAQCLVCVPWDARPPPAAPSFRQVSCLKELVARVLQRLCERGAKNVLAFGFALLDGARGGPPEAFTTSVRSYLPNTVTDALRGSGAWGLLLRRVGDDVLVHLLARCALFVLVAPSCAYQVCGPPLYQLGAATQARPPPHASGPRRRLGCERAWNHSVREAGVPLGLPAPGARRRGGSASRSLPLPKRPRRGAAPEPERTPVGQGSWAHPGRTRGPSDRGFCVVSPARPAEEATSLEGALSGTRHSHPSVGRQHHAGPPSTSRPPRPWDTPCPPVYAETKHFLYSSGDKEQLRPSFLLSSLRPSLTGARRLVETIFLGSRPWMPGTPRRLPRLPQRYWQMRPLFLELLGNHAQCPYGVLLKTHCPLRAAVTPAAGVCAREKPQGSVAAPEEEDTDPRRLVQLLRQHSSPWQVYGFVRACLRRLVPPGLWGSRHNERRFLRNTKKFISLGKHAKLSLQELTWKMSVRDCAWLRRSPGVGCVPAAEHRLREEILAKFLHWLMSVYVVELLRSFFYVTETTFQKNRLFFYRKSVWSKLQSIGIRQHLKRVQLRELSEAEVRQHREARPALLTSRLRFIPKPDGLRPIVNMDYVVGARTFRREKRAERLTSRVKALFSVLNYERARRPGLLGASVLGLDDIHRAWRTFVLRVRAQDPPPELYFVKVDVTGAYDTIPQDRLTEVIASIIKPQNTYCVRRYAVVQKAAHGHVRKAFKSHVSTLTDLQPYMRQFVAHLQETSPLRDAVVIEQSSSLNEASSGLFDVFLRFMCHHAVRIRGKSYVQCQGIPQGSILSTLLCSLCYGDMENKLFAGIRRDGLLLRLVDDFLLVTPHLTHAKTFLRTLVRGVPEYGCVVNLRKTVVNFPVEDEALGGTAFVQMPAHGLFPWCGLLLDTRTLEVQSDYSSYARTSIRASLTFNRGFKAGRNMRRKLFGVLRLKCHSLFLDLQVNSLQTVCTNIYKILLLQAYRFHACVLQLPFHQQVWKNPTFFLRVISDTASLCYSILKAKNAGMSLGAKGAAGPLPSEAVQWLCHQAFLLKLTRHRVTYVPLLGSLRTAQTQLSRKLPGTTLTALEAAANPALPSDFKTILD

In the case of `CN(C)CCCCn1c2ccc(-c3nc4ccc(N5CCN(CCO)CC5)cc4[nH]3)cc2c2cc(-c3nc4ccc(N5CCN(CCO)CC5)cc4[nH]3)ccc21`, the Activity entry in the assay with HeLa was “Dose-dependent effect”; in the assay on Quadruplex DNA [4], 44%; in the assay on Quadruplex DNA [7], “Dose-dependent effect”. Also, the values for the concentration for half-maximal inhibition (IC50) (in the assay with HeLa; in [2]) were 8290 nM and 300 nM, respectively. Also, the shift in melting temperature (ΔTm) with Quadruplex DNA [1] worked out at 9.54 °C; in the assay on Quadruplex DNA [6], 11.3 °C; in the assay with Quadruplex DNA [10], 21.3 °C. Moreover, the inhibition result in assay [2] was “Dose-dependent effect”. In addition, the DC50 on Quadruplex DNA [3] came out at 1390 nM. In addition, the result in the assay on Quadruplex DNA [5], in the assay on Quadruplex DNA [8] and with Quadruplex DNA [9] was Active.
